Measured values from ChEMBL document CHEMBL3046222, “Insecticidal activity of penitrems, including penitrem G, a new member of the family isolated from Penicillium crustosum” (2003).

Tests used:
Assay type in all cases: functional
[1] = system: Ceratitis capitata; assay: Insecticidal activity against adult Ceratitis capitata assessed as mortality at 10 ug/fly measured every 24 hr for 10 days relative to control
Procedure, shortened: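 Adults 2-3 days old (5 males, 5 females per group) were anaesthetised on ice and dosed topically on the ventral abdomen with 1 µL of acetone dilution. Controls received 1 µL of acetone. Flies were held at 27 ± 1 °C, 50-60% RH and 16 h/8 h light/dark, with diet and water ad libitum. Mortality was scored every 24 h for 10 days. The assay was run on six occasions.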

[2] = system: Oncopeltus fasciatus; assay: Insecticidal activity against third-instar nymph stage of Oncopeltus fasciatus assessed as nymph survival to reach adult instar stage at 20 to 500 ug/cm2 after 72 hr relative to control
Procedure, shortened: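 Insects were colony-reared at 27 ± 1 °C, 50-60% RH and 16 h/8 h photoperiod. After 72 h of exposure, surviving nymphs were moved to a 500 cm3 glass flask and held under standard conditions to follow development to the adult stage. Acetone-treated controls were run in parallel.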

[3] = system: Oncopeltus fasciatus; assay: Insecticidal activity against third-instar nymph stage of Oncopeltus fasciatus assessed as mortality at 20 ug/cm2 after 72 hr relative to control
Procedure, shortened: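 Nymphs were reared on sunflower seeds at 27 ± 1 °C, 50-60% RH and 16 h/8 h light/dark. Acute toxicity was scored as dead insects after 72 h of exposure. Controls received the same amount of acetone. Run in triplicate; values are means ± SE with significance at […].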

[4] = system: Ceratitis capitata; assay: Insecticidal activity against adult Ceratitis capitata assessed as fertility reduction at 10 ug/fly measured on 6 to 10 days relative to control; parameters: scale not given: the % may be the effect or the level left
Procedure, shortened: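 Flies were dosed topically with 1 µL of acetone solution after ice anaesthesia; controls received acetone. On days 6 and 10 after treatment, 30 eggs per experiment were picked at random and placed on plates coated with 0.03% agar. Plates were kept at 27 ± 2 °C, 50-60% RH and 16 h/8 h light/dark, and emerged larvae were counted 5 days after collection.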

[5] = system: Ceratitis capitata; assay: Insecticidal activity against adult Ceratitis capitata assessed as eclosion rate at 10 ug/fly measured on 4 to 10 days relative to control
[6] = system: Ceratitis capitata; assay: Insecticidal activity against adult Ceratitis capitata assessed as fecundity reduction at 10 ug/fly measured every 2 days for 10 days relative to control; parameters: scale not given: the % may be the effect or the level left
Procedure, shortened: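 Flies were anaesthetised on ice and dosed topically on the abdomen with 1 µL of acetone solution; controls received acetone alone. Eggs laid over 24 h were collected and counted every 2 days through the 10-day period. Female deaths were logged to give eggs/female/day, accumulated over 10 days. Six independent experiments, reported as means ± SE.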

Compound	mortality [1] [%]	Survival [2] [%]	mortality at 20 µg/cm2 [3] [%]	Activity [4] [%]	Activity [5] [%]	Activity [6] [%]
C=C(C)[C@H]1O[C@H]2CC[C@@]3(C)[C@@](O)(CC[C@H]4[C@@H]5OC(C)(C)[C@H]6C[C@@H]7C(=C)Cc8c(Cl)cc9[nH]c(c5c9c8[C@@]76O)[C@@]43C)[C@@]23O[C@H]3[C@H]1O [PENITREM A]	59.7	0	31.1	100	0	78.4
C=C1Cc2ccc3[nH]c4c5c3c2[C@H]2[C@@H]1C[C@H]2C(C)(C)O[C@H]5[C@@H]1CC[C@@]2(O)C3=C[C@@H](O)[C@@H](C(=C)C)O[C@H]3CC[C@]2(C)[C@@]41C [PENITREM D]	41.7	58.3	11.1	52.5	42.8	77.1
C=C1Cc2c(Cl)cc3[nH]c4c5c3c2[C@H]2[C@@H]1C[C@@H]2C(C)(C)O[C@H]5[C@@H]1CC[C@@]2(O)[C@@]35O[C@@H]3[C@@H](O)[C@@H](C(=C)C)O[C@H]5CC[C@]2(C)[C@@]41C [PENITREM F]	66.6	9.5	20.3	100	0	100
C=C1Cc2ccc3[nH]c4c5c3c2[C@H]2[C@@H]1C[C@H]2C(C)(C)O[C@H]5[C@]1(O)CC[C@@]2(O)C3=C[C@@H](O)[C@@H](C(=C)C)O[C@H]3CC[C@]2(C)[C@@]41C [PENITREM G]	0	100	0	3.8	88.5	7.2
C=C1Cc2c(Cl)cc3[nH]c4c5c3c2[C@H]2[C@@H]1C[C@@H]2C(C)(C)O[C@H]5[C@@H]1CC[C@@]2(O)C3=C[C@@H](O)[C@@H](C(=C)C)O[C@H]3CC[C@]2(C)[C@@]41C [PENITREM C]	73.3	29.5	24.4	100	0	94.9
C=C1Cc2ccc3[nH]c4c5c3c2[C@H]2[C@@H]1C[C@@H]2C(C)(C)O[C@H]5[C@@H]1CC[C@@]2(O)[C@@]35O[C@@H]3[C@@H](O)[C@@H](C(=C)C)O[C@H]5CC[C@]2(C)[C@@]41C [PENITREM B]	50	14.3	6.6	100	0	88
